Measured values published in ChEMBL document CHEMBL1255558, “Bis-alkylamine quindolone derivatives as new antimalarial leads” (Bioorg Med Chem Lett, 2010).
pIC50: −log10 of the molar value.

What was measured:
[1] = Binding to hematin monomer
[2] = tested on: Plasmodium falciparum; assay: Antimalarial activity against chloroquine-resistant Plasmodium falciparum W2; format: functional, organism-based
In short: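 Ring-stage parasites (1% parasitaemia in human red cells, sorbitol-synchronised) exposed to compounds for 48 h at 37 °C in RPMI-1640 with 25 mM HEPES pH 7.4 and 10% heat-inactivated human serum. Cells then fixed in 2% HCHO/PBS, stained with 1 nM YOYO-1 in PBS containing 100 mM NH₄Cl and 0.1% Triton X-100, and counted by flow cytometry (ex 488/em 520 nm). IC50 derived by curve fitting.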

[3] = Cytotoxicity against human HepG2A16 cells; format: cell-based
In short: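 HepG2 A16 human hepatic cells seeded at 1 × 10⁴ cells/well and exposed to a range of concentrations for 48 h under standard culture conditions. IC₅₀ (50% growth inhibition) read from plots of degree of cell injury against concentration.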

[4] = Selectivity ratio of IC50 for human HepG2A16 cells to IC50 for Plasmodium falciparum W2; format: ADME
In short: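 Ratio of HepG2 A16 cytotoxicity IC₅₀ (48 h) to W2 IC₅₀. The W2 assay used sorbitol-synchronized ring stages at 1% parasitemia in human RBCs, 48 h at 37 °C in RPMI-1640 with 25 mM HEPES pH 7.4 and 10% heat-inactivated human serum. Cells were then fixed in 2% HCHO, stained with 1 nM YOYO-1 and counted by flow cytometry.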

SMILES	log Kass [1]	pIC50 [2]	pIC50 [3]	selectivity ratio [4]
CCN(CC)CCn1c2ccc(Cl)cc2c2c1c(=O)c1ccc(Cl)cc1n2CCN(CC)CC	5.1	6.48	4.96	31
CCN(CC)CCOc1c2ccc(Cl)cc2nc2c3cc(Cl)ccc3n(CCN(CC)CC)c12	5.2	7.29	5.30	98
O=c1c2ccc(Cl)cc2[nH]c2c1[nH]c1ccccc12	5	5.07		
CCN(CC)CCOc1c2ccc(Cl)cc2nc2c1[nH]c1ccccc12	5.1	5.88		
CCN(CC)CCOc1c2ccccc2nc2c1[nH]c1ccccc12	5	5.58	5.05	3.6
O=c1c2ccccc2[nH]c2c1[nH]c1ccccc12	4.7	< 5.00	4.68	< 2
CCN(CC)CCOc1c2ccc(Cl)cc2nc2c1[nH]c1ccc(Cl)cc12		6.26		
O=c1c2ccc(Cl)cc2[nH]c2c1[nH]c1ccc(Cl)cc12	4.9	< 5.00		
CCN(CC)CCn1c2ccccc2c2c1c(=O)c1ccc(Cl)cc1n2CCN(CC)CC	4.9	6.69	5.15	33
CCN(CC)CCn1c2ccccc2c2c1c(=O)c1ccccc1n2CCN(CC)CC	4.9	6.57	5.36	16
CCN(CC)CCOc1c2ccccc2nc2c3ccccc3n(CCN(CC)CC)c12	4.9	6.27	5.15	12
CCN(CC)CCOc1c2ccc(Cl)cc2nc2c3ccccc3n(CCN(CC)CC)c12	4.9	6.73	5.10	44
